From PubChem BioAssay
Arbovirus anti: antivirals against arbovirus infection, primary screen, cell-based, full library, 10K replicate subset; inhibition, % at 10 µM; arbovirus infection cell-based antiviral screen; actives 0.37% (n = 200,000); in the data active = inhibition above about 30%
L major viab: Leishmania major promastigote growth inhibition, primary screen. Leishmania major promastigotes, resazurin fluorescence viability. AID 1063, 2008. inhibition, % at 10 µM. actives 9% (n = 200,000);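 also: promastigotes grown with compound for 44 hours at 28 °C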
Rad51 HR inh: human RAD51 strand exchange inhibitors, primary screen, biochemical, fluorescence; DNA repair protein RAD51 homolog 1 (Homo sapiens), Q06609; hRad51 DNA strand exchange, fluorescence dequenching; inhibition, % at 10 µM; actives 0.085% (n = 200,000); AID 1385, 2008;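 active = inhibition above 40% at the single screening dose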
Target sequence (Q06609 whole entry, looked up): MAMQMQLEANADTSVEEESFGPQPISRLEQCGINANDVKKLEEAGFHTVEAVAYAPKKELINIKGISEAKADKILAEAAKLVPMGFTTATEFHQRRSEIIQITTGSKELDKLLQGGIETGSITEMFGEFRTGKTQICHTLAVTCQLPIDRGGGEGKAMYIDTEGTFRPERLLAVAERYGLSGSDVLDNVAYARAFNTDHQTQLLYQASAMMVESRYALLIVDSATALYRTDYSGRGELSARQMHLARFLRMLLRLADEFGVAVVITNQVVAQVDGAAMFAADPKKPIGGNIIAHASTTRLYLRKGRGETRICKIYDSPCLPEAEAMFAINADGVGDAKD
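Test system – preformed human Rad51 ssDNA filaments · Reagent – Donor/quencher-labelled 47-bp dsDNA substrate · Incubation – 37 °C 15-min filament assembly, 30-min compound preincubation, 15-min exchange · Signal – FRET fluorescence dequenching, excitation 485 nm, emission 520 nm · Read-out – percent inhibition from fluorescence, normalised to plate control and blank means · Benchmarks – plate control and blank wells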
PKD1 inh: inhibitors of human PKD1 kinase, biochemical, fluorescence polarization | Serine/threonine-protein kinase D1 (Homo sapiens), Q15139 | PKD1 kinase fluorescence polarization assay | actives 0.056% (n = 200,000) | inhibition, % (test concentration not listed)
CHOP inhibitor: inhibitors of CHOP promoter induction, primary screen, cell-based, unfolded protein response, luciferase reporter | CHO-K1 CHOP-promoter luciferase, tunicamycin-induced, 15-18 h | inhibition, % at 10 µM | actives 3.8% (n = 220,000) | AID 2732, 2010;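 active = compounds that reduced the stress-induced luciferase reporter signal by more than about 70% of percent inhibition, limit read from the data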
Wee1 degr inh: Wee1 degradation inhibitors, primary screen, cell-based, HeLa, Wee1K328M-luciferase, luminescence | AID 1321, 2008 | reporter increase, % at 5 µM | actives 1.2% (n = 220,000) | HeLa Luc-Wee1K328M stability; 100% = proteasome inhibitor MG132 effect;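 active = activation above the mean of all tested compounds plus 3 SD, set per screening run, cut at about 8.8% in these data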;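 also: cells exposed to compound for 20 h before luminescence read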
Large screens that a line does not name were inactive. In the library only some 12% were active in any assay of this set; here they are far more common. Rule as the data show it, unless noted: active = inhibition above about 50%; inactive = the rest.

c1ccc(-c2nnc(CSc3ccc4c(c3)OCCO4)o2)cc1	none
CCOc1ccccc1N(CC(=O)NC(C)(C)C)C(=O)Cn1nnc(-c2ccc(C)o2)n1	L major viab 60.0
COc1ccccc1NC(=O)Nc1ccc(F)c(F)c1	Rad51 HR inh 41
O=C(NCc1cccnc1)/C(=C/c1ccc(-c2cccc(C(F)(F)F)c2)o1)NC(=O)c1ccccc1	L major viab 84 (no result: Rad51 HR inh)
N#Cc1ccccc1S(=O)(=O)Nc1ccc2c(c1)C(=O)OC2	none (no result: Arbovirus anti, L major viab, Rad51 HR inh, PKD1 inh)
Cc1cc(C(=O)N/N=C/c2sc(N3CCOCC3)nc2-c2ccccc2)c(C)o1	L major viab 52.3
Cc1ccccc1Cn1cnc2c(cnn2C(C)(C)C)c1=O	L major viab 59
COc1cc(CNCc2ccco2)ccc1OCc1ccccc1	L major viab 100
CCOC(=O)c1c(CC(C)C)csc1/N=C/C1C(=O)CC(C)(C)CC1=O	CHOP inhibitor 71.8
O=c1[nH]ncn1-c1ccc(Br)cc1	none (no result: Rad51 HR inh)
Cc1cc2c(c(=O)o1)C(c1cccs1)C(C#N)=C(N)O2 (stereo unspecified)	L major viab 61.5
Cc1ccc2nc(-c3ccccc3)c(CN3CCN(c4ccccc4F)CC3)n2c1	L major viab 80
COc1ccc2cc3c(N)nn(C(=O)c4cccc(F)c4)c3nc2c1	none (no result: Arbovirus anti, L major viab, PKD1 inh)
CCO/C(C)=C1/SC(=S)NC1=O	none (no result: Arbovirus anti, L major viab, Rad51 HR inh, PKD1 inh)
COC(=O)C(NC(=O)c1cccnc1Cl)C(C)C (stereo unspecified)	none (no result: Arbovirus anti, L major viab, Rad51 HR inh, PKD1 inh)
Cc1ccc(C(=O)NC2CC3CCCC(C2)N3C(=O)NC2CCCCC2)cc1 (stereo unspecified)	none
Cc1ccc(NC(=S)NCc2ccc3c(c2)cc(C)n3C)c(C)c1	none
Cc1ccc(Nc2ccc(C(=O)NC3CCCCC3)cn2)cc1	none (no result: Arbovirus anti, L major viab, PKD1 inh)
O=S(=O)(c1ccccc1)N1CCN(c2nnc(-c3ccccc3)c3ccccc23)CC1	Wee1 degr inh 9.5 (no result: Arbovirus anti, L major viab, PKD1 inh)
COc1ccc(N2C(=O)C(Cl)=C(Nc3ccccc3O)C2=O)cc1	L major viab 98
Cc1cc(C)c2cc(CN(CCN3CCCC3)C(=O)Nc3ccc(F)cc3)c(=O)[nH]c2c1	none
Cc1ccc(C(=O)N2CCN(c3ccccc3Cl)CC2)cc1[N+](=O)[O-]	none
COc1ccc(NC(=O)NNC(=O)c2ccccc2-n2cccc2)cc1OC	none
Fc1ccc(-n2cc(CNCCc3cccnc3)c(-c3ccccc3Cl)n2)cc1	L major viab 57.2
O=S(=O)(N/N=C\C=C\c1ccccc1)c1ccc(Br)cc1	L major viab 97
CSc1ccc(/C=N/NC(=O)CNc2cccc3ccccc23)cc1	CHOP inhibitor 93.7
COC(=O)C1=C(O)/C(=C\c2ccc(CNC(=O)C(=O)Nc3ccc(C)c(C)c3)o2)N=C1C	CHOP inhibitor 73
COc1ccc(CCN=c2c([N+](=O)[O-])nn(-c3cccc(C)c3)n2O)cc1OC	none
Cc1ccc(-c2nnn(CC(=O)N(Cc3cccs3)C(C(=O)NC3CCCC3)c3ccco3)n2)o1 (stereo unspecified)	none
CCC(=O)/C=C1/Sc2ccc(OC)cc2N1CCO	none
COc1cccc(NC(=O)COC(=O)CCS(=O)(=O)c2ccc(C)cc2)c1	none
Cc1ccc2nc(N3CCN(c4ccccc4F)CC3)c(C=O)c(=O)n2c1	none (no result: Rad51 HR inh)
CCO[C@H]1OC(C(=O)N2CCN(Cc3ccc4c(c3)OCO4)CC2)=C[C@@H](c2csc3ccccc23)[C@@H]1CCCO	L major viab 74
CCOc1ccc(OCCOCCN2CCOCC2)cc1	L major viab 93.6
CCCC(C)NC(=S)Nc1cc(C)cc(C)c1 (stereo unspecified)	L major viab 76
O=C(COC(=O)CCSc1ccccc1)Nc1cc(F)ccc1F	none
Cc1ccccc1NC(=O)N1CCCC(c2nc(-c3ccc(C(C)C)cc3)no2)C1 (stereo unspecified)	L major viab 85
O=C(Nc1ccc([N+](=O)[O-])cc1Br)c1cc2ccccc2nc1Cl	none (no result: Arbovirus anti, L major viab, PKD1 inh)
COc1ccc(C2CC(=O)c3c(ccc4ccccc34)N2)cc1OC (stereo unspecified)	L major viab 99.7 (no result: Rad51 HR inh)
CCN1CCN(C(=O)c2ccc(N3CC4CC(C3)c3cccc(=O)n3C4)c([N+](=O)[O-])c2)CC1 (stereo unspecified)	none
O=C1C(Cc2ccc(Br)cc2)SC(=Nc2ccccc2)N1c1ccccc1 (stereo unspecified)	L major viab 54
Cc1ccc(N=c2c([N+](=O)[O-])nn(-c3ccccc3)n2O)c(C)c1	L major viab 56
CN(CCOc1ccccc1)c1ccc(S(=O)(=O)N2CCCCC2)cn1	none
CSc1ncccc1C(=O)OCC(=O)Nc1cc(C(F)(F)F)ccc1N1CCOCC1	CHOP inhibitor 71
Cc1ccc(NC(=O)C2CCN(S(=O)(=O)c3ccc(F)cc3)CC2)cc1	L major viab 99
COc1cccc(C2=NC(C)(C)NC(c3ccccc3O)C2)c1 (stereo unspecified)	L major viab 96.7
CN(c1ccccc1C(=O)Nc1cccc([N+](=O)[O-])c1)S(C)(=O)=O	none
CC(=O)Nc1ccc(NC(=O)C(OC(=O)c2ccccc2)C(OC(=O)c2ccccc2)C(=O)O)cc1 (stereo unspecified)	none
Cc1ccc(S(=O)(=O)N2CCN(C(=O)N(C)C)CC2)cc1C	none
Cc1cccc(N(CC(=O)NCCSc2ccccn2)S(=O)(=O)c2ccccc2)c1	L major viab 57 (no result: Rad51 HR inh)
COc1ccc(Br)cc1/C=N/NC(=O)CN1CCN(Cc2ccccc2)CC1	none (no result: Arbovirus anti, L major viab, PKD1 inh)
COc1ccccc1NC1=C(N2CCCCC2)C(=O)c2ccccc2C1=O	L major viab 100
CCCCCC(O)(CCN1CCCCC1)c1ccc(OCC)cc1 (stereo unspecified)	none
COc1ccc(-c2nc(NC(=O)c3ccc(OCC(=O)N4CCOCC4)c(OC)c3)sc2C)cc1	Arbovirus anti 45, L major viab 61
COc1ccc2cc3c(N)nn(C(=O)Cc4c[nH]c5ccccc45)c3nc2c1	CHOP inhibitor 79 (no result: Arbovirus anti, L major viab, PKD1 inh)
CCCCCCCCCC(=O)N/N=C/c1ccc(C)s1	CHOP inhibitor 95
O=C(NC1CCCC1)C(c1ccncc1)N(Cc1ccccc1)C(=O)Cc1cccs1 (stereo unspecified)	none
COc1ccc(-n2c(N)c(C(=O)NCC3CCCO3)sc2=S)cc1 (stereo unspecified)	Wee1 degr inh 10
Cc1cccc(CCN=c2c([N+](=O)[O-])nn(-c3ccccc3)n2O)c1	L major viab 62
